What was measured:
Rattus norvegicus [1] = experiment: Compound was tested for intestinal Ulcerogenic effect in rats, activity expressed as ulcer incidence at a dose of 30 mg/kg; type: functional
Summary of the method: (§1)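 Normal fed rats were gavaged once daily for three consecutive days at 10–300 mg/kg and killed 24 h after the last dose. Intestines were examined for ulcers, recording incidence per group of 8 and a lesion score (±SE).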

Rattus norvegicus [2] = experiment: Compound was tested in vivo for antiinflammatory activity against chronic adjuvant arthritic rat by therapeutic percentage inhibition 1 degree paw after peroral administration of 10 mg/kg of dose; type: functional; conditions: route oral
Rattus norvegicus [3] = experiment: Compound was tested in vivo for antiinflammatory activity against chronic adjuvant arthritic rat by prophylactic inhibition 2 degree paw after peroral administration of 36 mg/kg of dose; conditions: po
Rattus norvegicus [4] = experiment: Compound was tested in vivo against chronic adjuvant arthritic rat by therapeutic inhibition 2 degree paw. Relative potency with respect to (8-Benzyl-5-hydroxy-1,3-dimethyl-6-propyl-1H,8H-1,3,4b,8,9-pentaaza-fluorene-2,4,7-trione); type: functional
Rattus norvegicus [5] = experiment: Compound was tested in vivo for antiinflammatory activity against chronic adjuvant arthritic rat by prophylactic inhibition 2 degree paw after peroral administration of 18 mg/kg of dose; conditions: po
Rattus norvegicus [6] = experiment: Compound was tested for intestinal Ulcerogenic effect in rats, activity expressed as ulcer incidence at a dose of 10 mg/kg; type: functional; summary of the method: as §1
Rattus norvegicus [7] = experiment: Compound was tested for gastric Ulcerogenic effect in rats, activity expressed as lesion length at a dose of 10 mg/kg
Rattus norvegicus [8] = experiment: Compound was tested for gastric Ulcerogenic effect in rats, activity expressed as lesion length at a dose of 30 mg/kg
Rattus norvegicus [9] = experiment: Compound was tested for intestinal Ulcerogenic effect in rats, activity expressed as lesion score at a dose of 30 mg/kg; type: functional; summary of the method: as §1
Rattus norvegicus [10] = experiment: Compound was tested for intestinal Ulcerogenic effect in rats, activity expressed as ulcer incidence at a dose of 100 mg/kg; type: functional; summary of the method: as §1
Rattus norvegicus [11] = experiment: Compound was tested for gastric Ulcerogenic effect in rats, activity expressed as lesion length at a dose of 300 mg/kg
Rattus norvegicus [12] = experiment: Compound was tested for intestinal Ulcerogenic effect in rats at a dose of 100 mg/kg; type: functional; summary of the method: as §1
Rattus norvegicus [13] = experiment: Compound was tested for intestinal Ulcerogenic effect in rats, activity expressed as lesion score at a dose of 300 mg/kg; type: functional; summary of the method: as §1
[14] = Plasma level data at a dose of 36 mg/kg, po after 4 hr; type: ADME, organism-based; design: dose 36 mg/kg, route oral; conditions: read-out: Plasma level
Summary of the method: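 Male Lewis rats given a single po dose of the sodium salt suspended in 0.4% (w/v) methyl cellulose. Plasma drug levels measured by HPLC at set times up to 12 h; values are mean ± SD, n = 3.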

Rattus norvegicus [15] = experiment: Compound was tested for intestinal Ulcerogenic effect in rats at a dose of 300 mg/kg; type: functional; summary of the method: as §1
Rattus norvegicus [16] = experiment: Compound was tested for intestinal Ulcerogenic effect in rats at a dose of 10 mg/kg; type: functional; summary of the method: as §1
Rattus norvegicus [17] = experiment: Compound was tested in vivo for antiinflammatory activity against chronic adjuvant arthritic rat by therapeutic inhibition 1 degree paw after peroral administration of 3.3 mg/kg of dose; type: functional; conditions: route oral
Rattus norvegicus [18] = experiment: Compound was tested for gastric ulcerogenic effect in rats, activity expressed as lesion length at a dose of 100 mg/kg
Cyclooxygenase = biological target: T1, Cyclooxygenase (Rattus norvegicus, UniProt P35355+Q63921); experiment: In vitro inhibitory activity against Prostaglandin G/H synthase in rat neutrophils
T1 sequence (P35355 whole entry): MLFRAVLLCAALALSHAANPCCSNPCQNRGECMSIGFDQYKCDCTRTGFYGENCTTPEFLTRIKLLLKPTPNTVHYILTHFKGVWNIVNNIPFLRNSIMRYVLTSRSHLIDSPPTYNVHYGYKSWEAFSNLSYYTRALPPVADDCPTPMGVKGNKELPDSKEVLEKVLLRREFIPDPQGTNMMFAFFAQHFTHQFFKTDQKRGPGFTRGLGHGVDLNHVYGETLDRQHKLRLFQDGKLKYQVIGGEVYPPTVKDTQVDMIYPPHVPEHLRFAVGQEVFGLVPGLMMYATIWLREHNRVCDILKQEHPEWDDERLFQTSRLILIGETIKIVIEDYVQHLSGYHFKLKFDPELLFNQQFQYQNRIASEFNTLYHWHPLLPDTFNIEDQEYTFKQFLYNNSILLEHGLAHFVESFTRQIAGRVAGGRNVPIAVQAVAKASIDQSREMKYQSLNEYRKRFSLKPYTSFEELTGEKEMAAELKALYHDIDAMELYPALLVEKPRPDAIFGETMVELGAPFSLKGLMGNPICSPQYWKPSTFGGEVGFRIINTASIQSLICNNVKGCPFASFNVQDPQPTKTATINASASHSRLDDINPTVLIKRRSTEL
T1 sequence (Q63921 whole entry): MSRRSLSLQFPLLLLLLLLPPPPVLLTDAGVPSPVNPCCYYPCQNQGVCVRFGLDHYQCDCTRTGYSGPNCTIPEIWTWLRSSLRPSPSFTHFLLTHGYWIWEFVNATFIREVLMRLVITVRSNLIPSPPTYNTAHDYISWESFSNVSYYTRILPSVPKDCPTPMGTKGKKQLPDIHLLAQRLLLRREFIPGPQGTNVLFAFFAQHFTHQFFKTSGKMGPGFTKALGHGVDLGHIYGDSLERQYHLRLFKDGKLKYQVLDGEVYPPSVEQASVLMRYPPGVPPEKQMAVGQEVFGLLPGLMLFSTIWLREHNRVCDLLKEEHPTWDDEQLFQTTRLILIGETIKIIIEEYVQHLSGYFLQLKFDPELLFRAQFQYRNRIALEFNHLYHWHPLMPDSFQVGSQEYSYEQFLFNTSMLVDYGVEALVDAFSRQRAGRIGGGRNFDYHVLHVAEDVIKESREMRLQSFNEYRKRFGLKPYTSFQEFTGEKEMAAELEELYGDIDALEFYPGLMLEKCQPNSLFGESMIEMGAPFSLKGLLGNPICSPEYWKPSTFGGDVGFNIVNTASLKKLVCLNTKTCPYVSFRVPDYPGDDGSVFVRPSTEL

Rattus norvegicus [19] = experiment: Compound was tested in vivo for antiinflammatory activity against chronic adjuvant arthritic rat by therapeutic inhibition 2 degree paw after peroral administration of 30 mg/kg of dose; type: functional; conditions: route oral
Rattus norvegicus [20] = experiment: Compound was tested for intestinal ulcerogenic effect in rats, activity expressed as ulcer incidence at a dose of 300 mg/kg; type: functional; summary of the method: as §1
[21] = Plasma level data at a dose of 20 mg/kg, iv after 0.5 hr; type: ADME, organism-based; design: dose 20 mg/kg, route intravenous; conditions: read-out: Plasma level
Summary of the method: (§2)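 Male Lewis rats get a single iv or oral dose of the sodium salt, suspended in 0.4% (w/v) methyl cellulose. Plasma drug levels are measured by HPLC at the timed points and given as mean ± SD, n = 3.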

[22] = Plasma level data at a dose of 20mg/kg, po after 6 hr; type: ADME, organism-based; conditions: read-out: Plasma level; summary of the method: as §2
[23] = Plasma level data at a dose of 20 mg/kg, iv after 0.25 hr; type: ADME, organism-based; design: dose 20 mg/kg, route intravenous; conditions: read-out: Plasma level; summary of the method: as §2
Rattus norvegicus [24] = species: Rattus norvegicus; experiment: Delayed Type hypersensitivity (DTH) is measured by increase in ear thickness 24 hours after antigen injection into pinna; type: functional

| SMILES | Ulcer incidence (Rattus norvegicus [1]) | inhibition in vivo at 36 mg/kg (Rattus norvegicus [3]) | inhibition in vivo at 18 mg/kg (Rattus norvegicus [5]) | Ulcer incidence (Rattus norvegicus [6]) | Length (Rattus norvegicus [7]) | Length (Rattus norvegicus [8]) | Lesion score (Rattus norvegicus [9]) | Ulcer incidence (Rattus norvegicus [10]) | Length (Rattus norvegicus [11]) | Ulcer incidence (Rattus norvegicus [12]) | Ulcer incidence (Rattus norvegicus [16]) | inhibition in vivo at 3.3 mg/kg (Rattus norvegicus [17]) | IC50 (Cyclooxygenase) | inhibition in vivo at 30 mg/kg (Rattus norvegicus [19]) | other results |
| --- | --- | --- | --- | --- | --- | --- | --- | --- | --- | --- | --- | --- | --- | --- | --- |
| CCCc1c(O)n(Cc2ccc(F)cc2)c2nc3c(c(=O)n(C)c(=O)n3C)n2c1=O | 0 number/group | 67% | 49% | 0 number/group | 0 mm rat-1 | 0 mm rat-1 | 0 mm rat-1 | 0 number/group | 0 mm rat-1 | 0 number/group | 0 number/group | – | – | – | inhibition in vivo at 10 mg/kg (Rattus norvegicus [2]): 27%; Relative potency (Rattus norvegicus [4]): 0.9; Lesion score (Rattus norvegicus [13]): 0 mm rat-1; concentration at 4 h [14]: 41.8 µg/mL; Ulcer incidence (Rattus norvegicus [15]): 0 number/group |
| CC(C)=CCc1c(O)n(Cc2ccc(F)cc2)c2nc3c(c(=O)n(C)c(=O)n3C)n2c1=O | – | 69% | 69% | – | – | – | – | – | – | – | – | 21% | 4.2 µM | 87% | Length (Rattus norvegicus [18]): 0.1 mm rat-1; Ulcer incidence (Rattus norvegicus [20]): 2 number/group |
| CC(C)=CCc1c(O)n(Cc2ccccc2)c2nc3c(c(=O)n(C)c(=O)n3C)n2c1=O | 0 number/group | – | – | 0 number/group | 0 mm rat-1 | 0 mm rat-1 | 0 mm rat-1 | 1 number/group | 9.6 mm rat-1 | 1 number/group | 0 number/group | 24% | 2 µM | 83% | concentration at 0.5 h [21]: 78.6 µg/mL; concentration at 6 h [22]: 37 µg/mL; concentration at 0.25 h [23]: 95.1 µg/mL; DTH (Rattus norvegicus [24]): 0.0582 mm |

Source: ChEMBL document CHEMBL1123282, “Antiinflammatory activity of substituted 6-hydroxypyrimido[2,1-f]purine-2,4,8(1H,3H,9H)-triones. Atypical nonsteroidal antiinflammatory agents” (J Med Chem, 1986)
